Screening results from PubChem BioAssay.
PAFAH2 inh: PAFAH2 (human) inhibition; Q99487; recombinant PAFAH2, FP-rhodamine activity probe, fluorescence polarization; inhibition, % at 3.39 µM; 0.99% of 340,000 active;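 active means inhibition above the mean over all tested compounds plus 3 SD, cut at about 30% in these data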;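 further: inhibitors block probe labeling of enzyme so polarization drops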
PAFAH1B3 inh: blocks human PAF acetylhydrolase 1B catalytic subunit 3 | 0.28% of 340,000 active | Q15102 | recombinant PAFAH1B3, FP-rhodamine probe, fluorescence polarization | inhibition, % at 3.39 µM;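 active means inhibition above the screen-wide average of all tested compounds plus 3 SD, cut at about 25% in these data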
GRIN3A LBD mod: modulators (binders) of human NR3A ligand-binding domain; NR3A LBD differential scanning fluorimetry, Tm shift; 0% = protein alone, 100% = glycine-bound protein; Tm shift relative to glycine control, % at 25 µM; 2.5% of 340,000 active; AID 1259313;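 active means melting temperature shift of at least 10% of the positive control shift, at one fixed dose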
UCH37 DUB inh: blocks the human deubiquitinase UCH37 | Q9Y5K5 | purified proteasome/UCH37, Ub-AMC cleavage fluorescence | inhibition, % (concentration not given with the values) | 0.33% of 330,000 active;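 active means mean inhibition over replicate wells above about 20%, limit read from the data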
Target sequence (Q9Y5K5 whole entry, looked up): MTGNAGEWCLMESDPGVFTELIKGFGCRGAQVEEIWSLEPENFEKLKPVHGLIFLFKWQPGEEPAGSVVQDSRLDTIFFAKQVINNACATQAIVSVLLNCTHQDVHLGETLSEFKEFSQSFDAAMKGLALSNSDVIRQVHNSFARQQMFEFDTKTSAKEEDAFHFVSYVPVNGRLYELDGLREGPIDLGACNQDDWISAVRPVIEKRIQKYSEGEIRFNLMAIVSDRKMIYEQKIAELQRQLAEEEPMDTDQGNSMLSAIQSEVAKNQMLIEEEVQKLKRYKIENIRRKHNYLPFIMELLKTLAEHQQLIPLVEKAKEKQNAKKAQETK
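Test system – human UCH37 enzyme supplied as purified proteasome complex · Incubation – 30 min preincubation with enzyme, 25 min cleavage at room temperature · Detection – AMC fluorescence from Ub-AMC cleavage, excitation 355 nm, emission 460 nm · Benchmarks – no-proteasome wells (full inhibition) and compound-free wells (no inhibition)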
PAFAH1B2 FP inh: blocks human PAF acetylhydrolase 1b catalytic subunit 2; P68402; recombinant PAFAH1B2, FP-rhodamine activity probe, fluorescence polarization; 1.2% of 340,000 active; inhibition, % at 3.39 µM; AID 492953;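 active means inhibition above the mean of all tested compounds plus 3 SD, cut at about 24% in these data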
pPAFAH FP inh: inhibitors of human plasma PAF acetylhydrolase (pPAFAH). AID 463082. 1.5% of 330,000 active. Q13093. recombinant pPAFAH, FP-rhodamine probe fluorescence polarization. inhibition, % at 3.39 µM;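 active means inhibition above the mean inhibition across the screen plus 3 SD, cut at about 25% in these data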;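 further: inhibitors block binding of the rhodamine activity-based probe so polarization drops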
Numbers stand for hits; i = inactive; nt = not tested or not shown. The list is not random: actives were taken first. Their share in the collection is about 4.8%.

SMILES	PAFAH2 inh	PAFAH1B3 inh	GRIN3A LBD mod	UCH37 DUB inh	PAFAH1B2 FP inh	pPAFAH FP inh
CC(=O)Nc1cccc(NC(=O)Nc2ccc(C(C)=O)cc2)c1	i	i	13	i	i	i
O=S(=O)(O)c1cc(Cl)cc(N=Nc2ccc(O)cc2O)c1O	35	26	i	nt	42	nt
COc1ccccc1/C=C\C(=O)NCC(=O)NN=C(C)c1cccc([N+](=O)[O-])c1	nt	nt	nt	i	nt	nt
CCCOc1ccc(C=NNc2ccccc2[N+](=O)[O-])c(O)c1	nt	nt	nt	i	nt	nt
O=S(=O)(NCC(Nc1ccc(Cl)cc1)c1ccccc1)c1ccccc1 (centres undefined)	i	i	23.5	i	i	i
C[C@]12CCC3C(CC[C@H]4CC(O)CC[C@]34C)C1CCC2=NNC(=O)c1ccncc1 (some centres undefined)	nt	nt	nt	i	nt	nt
COc1ccc2[nH]c(C(=O)NCCN3CCOCC3)cc2c1	i	i	i	i	36	i
Cc1cc(-c2cccc([N+](=O)[O-])c2)nc2ccc3ccccc3c12	i	i	26.7	i	i	i
Cc1ccc(S(=O)(=O)NN=C2CC(c3ccccc3)Oc3ccccc32)cc1[N+](=O)[O-] (centres undefined)	nt	nt	nt	i	nt	nt
Cc1nc2ccccn2c1C(=O)NN=Cc1ccc(F)cc1	nt	nt	nt	i	nt	nt
O=C(c1cccc(C(=O)N2CCN(c3ncccn3)CC2)c1)N1CCN(c2ncccn2)CC1	i	i	i	i	i	i
O=C(NCC1COc2ccccc2O1)c1ccccc1 (centres undefined)	i	i	i	i	i	i
Cc1ccc(S(=O)(=O)N2[C@@H](c3ccc(Cl)cc3)C(C(=O)O)=CC[C@H]2c2ccc(C(C)C)cc2)cc1	i	i	i	i	93	i
C=CCN(CC=C)CCOc1cccc2ccccc12	i	i	12.2	i	i	i
COc1ccc(OC)c(-c2cc(C(=O)NN=Cc3ccc(F)cc3)c3ccccc3n2)c1	nt	nt	nt	i	nt	nt
CCCC(=NNC(=O)c1cccc(C)c1)c1ccccc1	nt	nt	nt	i	nt	nt
CC(C)OC(=O)NCCOC(=O)Nc1ccc(Cl)cc1	i	i	25	i	i	i
CC(=O)c1c(C)[nH]c(C(=O)Nc2nc(-c3ccc(Cl)cc3)cs2)c1C	i	i	i	i	i	i
O=c1c2ccccc2nc2n1-c1ccccc1CCC2	i	i	i	i	i	i
Cc1ccc(C=NNC(=O)c2csnn2)cc1	nt	nt	nt	i	nt	nt
Cc1ccc(CN2CCSc3ccc(C(=O)NCC4CCCO4)cc32)cc1 (centres undefined)	i	i	i	i	i	33
CN(N=Cc1ccco1)C1=NS(=O)(=O)c2ccccc21	nt	nt	nt	i	nt	nt
Cc1ccc(C(=O)Cc2ccccc2)cc1	i	i	i	i	i	nt
Cc1ccc(S(=O)(=O)Oc2ccccc2C=NNC(=O)c2c(Cl)cnn2C)cc1	nt	nt	nt	i	nt	nt
COc1ccc(C=NOCC(=O)Nc2nc3ccccc3s2)cc1	nt	nt	nt	i	nt	nt
SMILES	PAFAH2 inh	PAFAH1B3 inh	GRIN3A LBD mod	UCH37 DUB inh	PAFAH1B2 FP inh	pPAFAH FP inh
Cc1ccc(Nc2nnc(SCC(=O)Nc3ccc(S(=O)(=O)N4CCOCC4)cc3)s2)cc1	i	i	33.2	i	i	i
Cc1cccc2cc(/C=N/Nc3ccc(C(=O)O)cc3)c(Cl)nc12	i	i	i	nt	i	28
CC(=O)c1cccc(NC(=O)Nc2cnn(Cc3ccc(Cl)cc3Cl)c2)c1	i	i	14	i	i	i
COc1cc(N=c2ssnc2Cl)cc(OC)c1OC	i	i	i	i	i	i
CCC(C)c1ccc2oc(-c3ccc(NC(=O)Cn4cnc5c(=O)n(C)c(=O)n(C)c54)cc3)nc2c1 (centres undefined)	i	i	23	i	i	i
Cc1ccc2cc(C=NNC(=O)c3ccccc3O)c(Cl)nc2c1	nt	nt	nt	i	nt	nt
O=[N+]([O-])c1cccc(-c2nc(NCc3ccccc3)c3ccccc3n2)c1	i	i	339.3	i	i	i
COc1cc(C=NNC(=O)CNS(=O)(=O)c2ccc(C)cc2)cc(OC)c1OC	nt	nt	nt	i	nt	nt
CC(=NNC(=O)c1ccc(C(C)(C)C)cc1)c1ccccn1	nt	nt	nt	i	nt	nt
CCOc1cc(/C=C/c2ccc3cccc([N+](=O)[O-])c3n2)cc(Cl)c1O	i	i	i	i	i	i
O=C(NN=Cc1cc(Br)cc(Br)c1O)c1cccc(S(=O)(=O)N2CCOCC2)c1	nt	nt	nt	i	nt	nt
CCCCNC(=O)O[C@@H]1C[C@H]2CCCC(=O)N3CC[C@@H](C1)[C@@H]23	i	i	i	i	i	i
O=C(Nc1ccccc1)Nc1csc2ccccc12	nt	nt	31	i	nt	i
CCCN(CCC)S(=O)(=O)c1ccc(C(=O)Nc2nc(-c3ccccc3)c(C(=O)OCC)s2)cc1	i	i	20	i	i	i
CCN(CC)S(=O)(=O)c1ccc(O)c(NC(=O)c2cc(-c3cc(OC)c(OC)c(OC)c3)nc3ccccc23)c1	i	i	17.0	i	i	i
Fc1ccccc1/C=N/Nc1ncnc2ccccc12	i	i	i	nt	i	i
